ChEMBL document CHEMBL3351279, “Topoisomerase II inhibitors from the roots of Stellera chamaejasme L” (Bioorg Med Chem, 2014)
The source made the active and inactive calls. The calls are words filed in the database; no cut-off is given here.

Columns and labels:
A549 [1] = experiment: Cytotoxicity against human A549 cells after 72 hrs by SRB assay; format: functional, cell-based; settings: A549, 72 h
Outline: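 A549 cells grown in F12 with 10% heat-inactivated FBS (37°C, 5% CO2), seeded overnight, then exposed 72 h. Fixed in cold 10% TCA for 1 h at 4°C, stained with 4 mg/mL SRB in 1% acetic acid for 15 min, solubilized in 10 mM Tris-HCl, read at A560. Inhibition = [1 − A560treated/A560control]×100%; IC50 by Logit method, at least three independent tests.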

[2] = target: DNA topoisomerase 2-alpha (Homo sapiens) (UniProt P11388); experiment: Inhibition of DNA topoisomerase-2 (unknown origin) assessed as inhibition of supercoiled pBR322 relaxation at 100 uM after 15 mins by gel electrophoresis
Outline: (§1)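 Supercoiled pBR322 relaxation with compounds at 100 µM. Topo I: 12.5 µg/mL DNA, 0.01 unit/µL enzyme, no ATP. Topo IIα: 6.67 µg/mL DNA, 0.0467 units/µL enzyme, 1 mM ATP. 37°C for 15 min, SDS stop, 1% agarose/TAE gel at 4 V/cm for 1 h, ethidium bromide stain.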

[3] = target: DNA topoisomerase 2-alpha (Homo sapiens) (UniProt P11388); experiment: Inhibition of DNA topoisomerase-2 (unknown origin) assessed as inhibition of kDNA decatenation at 100 uM after 15 mins by agarose gel electrophoresis
[4] = target: T1, DNA topoisomerase 1 (Homo sapiens) (UniProt P11387); experiment: Inhibition of DNA topoisomerase-1 (unknown origin) assessed as inhibition of supercoiled pBR322 relaxation up to 100 uM after 15 mins by gel electrophoresis; outline: as §1
T1 sequence (whole entry): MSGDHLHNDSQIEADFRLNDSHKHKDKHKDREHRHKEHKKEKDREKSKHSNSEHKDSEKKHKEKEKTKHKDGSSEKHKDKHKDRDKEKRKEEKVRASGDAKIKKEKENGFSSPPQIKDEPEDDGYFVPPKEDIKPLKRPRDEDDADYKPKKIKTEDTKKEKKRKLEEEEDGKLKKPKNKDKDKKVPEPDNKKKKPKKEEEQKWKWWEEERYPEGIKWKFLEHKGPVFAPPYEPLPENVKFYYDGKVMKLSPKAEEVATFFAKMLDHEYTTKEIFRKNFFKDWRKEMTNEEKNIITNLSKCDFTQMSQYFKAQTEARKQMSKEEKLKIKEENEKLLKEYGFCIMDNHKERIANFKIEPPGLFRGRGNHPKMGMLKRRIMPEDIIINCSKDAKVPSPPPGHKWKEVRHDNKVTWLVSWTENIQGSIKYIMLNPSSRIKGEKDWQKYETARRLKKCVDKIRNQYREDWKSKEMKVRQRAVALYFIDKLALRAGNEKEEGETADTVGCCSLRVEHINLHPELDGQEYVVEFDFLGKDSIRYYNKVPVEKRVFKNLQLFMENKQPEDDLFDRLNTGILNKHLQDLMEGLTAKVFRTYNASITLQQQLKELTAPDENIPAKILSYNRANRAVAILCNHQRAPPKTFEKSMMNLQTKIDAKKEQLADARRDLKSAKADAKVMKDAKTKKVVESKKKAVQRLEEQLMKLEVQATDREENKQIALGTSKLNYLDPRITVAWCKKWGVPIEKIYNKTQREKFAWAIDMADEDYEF

A549 [5] = experiment: Cell cycle arrest in human A549 cells assessed as accumulation at G2 phase at 300 nM after 24 hrs by propidium iodide staining-based flow cytometry (reference value: 18%); format: functional
A549 [6] = experiment: Induction of apoptosis in human A549 cells assessed as early apoptotic cells at 10 nM after 48 hrs by Annexin V/propidium iodide staining-based flow cytometry (reference value: 5.75%); format: functional
Outline: (§2)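 After 48 h exposure, A549 cells resuspended in cold binding buffer with Annexin-V-FITC and PI, kept 10 min at room temperature in the dark, then analyzed on a FACSCalibur. Annexin-V+/PI− cells counted as early apoptotic.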

A549 [7] = experiment: Induction of apoptosis in human A549 cells assessed as early apoptotic cells at 30 nM after 48 hrs by Annexin V/propidium iodide staining-based flow cytometry (reference value: 5.75%); format: functional; outline: as §2
A549 [8] = experiment: Cell cycle arrest in human A549 cells assessed as accumulation at G2/M phase at 10 to 300 nM after 24 hrs by propidium iodide staining-based flow cytometry; format: functional

DNA topoisomerase 2-alpha (Homo sapiens), sequence (P11388 whole entry): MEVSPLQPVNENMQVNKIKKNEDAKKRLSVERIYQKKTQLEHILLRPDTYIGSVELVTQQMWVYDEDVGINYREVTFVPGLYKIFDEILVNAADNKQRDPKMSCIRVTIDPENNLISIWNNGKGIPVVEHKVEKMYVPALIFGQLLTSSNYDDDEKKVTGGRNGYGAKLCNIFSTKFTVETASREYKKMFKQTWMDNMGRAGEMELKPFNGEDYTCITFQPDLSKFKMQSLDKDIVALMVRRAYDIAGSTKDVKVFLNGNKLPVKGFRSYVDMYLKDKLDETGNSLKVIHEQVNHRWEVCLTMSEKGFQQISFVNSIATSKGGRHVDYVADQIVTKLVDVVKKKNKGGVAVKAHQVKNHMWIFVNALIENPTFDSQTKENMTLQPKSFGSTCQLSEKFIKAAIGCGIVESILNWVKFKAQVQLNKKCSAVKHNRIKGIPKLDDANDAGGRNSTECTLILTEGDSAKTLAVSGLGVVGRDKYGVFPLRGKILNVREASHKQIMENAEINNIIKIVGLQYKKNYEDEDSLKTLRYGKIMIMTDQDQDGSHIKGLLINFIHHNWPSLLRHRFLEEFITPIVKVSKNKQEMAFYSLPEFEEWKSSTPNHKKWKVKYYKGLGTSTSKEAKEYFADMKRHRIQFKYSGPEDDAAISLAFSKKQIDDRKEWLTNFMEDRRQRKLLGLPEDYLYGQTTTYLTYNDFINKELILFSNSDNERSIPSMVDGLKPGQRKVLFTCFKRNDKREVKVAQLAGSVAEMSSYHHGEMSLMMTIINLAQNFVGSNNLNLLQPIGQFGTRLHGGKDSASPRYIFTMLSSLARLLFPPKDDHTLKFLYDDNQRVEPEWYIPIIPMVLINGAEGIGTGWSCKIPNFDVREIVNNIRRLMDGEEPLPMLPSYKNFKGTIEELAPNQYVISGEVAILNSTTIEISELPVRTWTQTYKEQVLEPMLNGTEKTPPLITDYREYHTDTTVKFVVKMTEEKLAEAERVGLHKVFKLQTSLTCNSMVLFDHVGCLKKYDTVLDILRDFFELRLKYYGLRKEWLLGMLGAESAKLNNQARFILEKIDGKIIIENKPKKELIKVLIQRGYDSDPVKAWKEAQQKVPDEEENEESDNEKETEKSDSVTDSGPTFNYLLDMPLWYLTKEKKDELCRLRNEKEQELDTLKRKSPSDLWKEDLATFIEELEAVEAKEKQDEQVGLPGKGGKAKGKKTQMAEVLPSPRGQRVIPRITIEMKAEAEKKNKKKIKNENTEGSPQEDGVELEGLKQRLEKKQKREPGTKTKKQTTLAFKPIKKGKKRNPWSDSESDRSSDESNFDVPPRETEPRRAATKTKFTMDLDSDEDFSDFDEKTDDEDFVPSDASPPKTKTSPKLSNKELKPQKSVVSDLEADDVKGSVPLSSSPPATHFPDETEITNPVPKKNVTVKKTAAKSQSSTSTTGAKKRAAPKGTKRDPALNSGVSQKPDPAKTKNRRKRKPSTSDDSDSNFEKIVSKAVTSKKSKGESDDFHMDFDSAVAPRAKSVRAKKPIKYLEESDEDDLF

SMILES	IC50 (A549 [1]) [nM]	inhibition [2]	inhibition [3]	inhibition [4]	further results
C=C(C)[C@@]12O[C@@]3(/C=C/C=C/CCCCCCCCC)O[C@@H]1[C@@H]1[C@@H]4O[C@]4(CO)[C@@H](O)[C@]4(O)C(=O)C(C)=C[C@H]4[C@@]1(O3)[C@H](C)[C@H]2OC(C)=O	0.4	–	–	–	–
C[C@H]1CC=C2[C@H]1C[C@]1(O)C(=O)C[C@@]2(C)C1(C)CO (stereo not given in full)	1950	–	–	–	–
C=C(C)[C@]1(OC(=O)/C=C\C=C\CCCCCCCCC)C[C@@H](C)[C@@]2(O)[C@H]([C@H]1O)[C@@H]1O[C@]1(CO)[C@@H](O)[C@]1(O)C(=O)C(C)=C[C@H]12	2.7	Active	Active	inactive	Activity (A549 [5]): >50%; Activity (A549 [6]): 17.57%; Activity (A549 [7]): 19.94%; Activity (A549 [8]): Active
C=C(C)[C@]12C[C@@H](C)[C@@]34O[C@](/C=C/C=C/CCCCCCCCC)(O[C@@H]1[C@@H]3[C@@H]1O[C@]1(CO)[C@@H](O)[C@]1(O)C(=O)C(C)=C[C@H]14)O2	0.7	Active	Active	inactive	–
C=C(C)[C@]12C[C@@H](C)[C@@]34O[C@](CCCCCCCCC)(O[C@@H]1[C@@H]3[C@@H]1O[C@]1(CO)[C@@H](O)[C@]1(O)C(=O)C(C)=C[C@H]14)O2 [SIMPLEXIN]	0.3	–	–	–	–
C=C(C)[C@@]1(O)[C@H](OC(=O)/C=C/C=C/CCCCCCCC)[C@@H]2[C@@H]3O[C@]3(CO)[C@@H](O)[C@]3(O)C(=O)C(C)=C[C@H]3[C@@]2(O)[C@H](C)[C@H]1OC(C)=O	24	Active	Active	inactive	–
COc1cc([C@@H]2c3cc4c(cc3[C@@H](O[C@@H]3O[C@@H]5CO[C@@H](C)O[C@H]5[C@H](O)[C@H]3O)[C@H]3COC(=O)[C@H]23)OCO4)cc(OC)c1O	–	Active	–	–	–
COc1cc(C[C@H]2COC(=O)[C@@H]2Cc2ccc3c(c2)OCO3)ccc1O	273	–	–	–	–
COc1cc([C@H]2OC[C@@H]3Cc4cc(OC)c(O)cc4C[C@@H]32)ccc1O	1530	Active	Active	inactive	–
